According to PubChem BioAssay:
Activity calls are given as the source filed them.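 The calls were made as follows: active = growth inhibition above a set limit, 3 SD over mean compound inhibition, in both replicates (cut at about 43% in these data); inconclusive = above the limit in only one replicate; inactive = at or below the limit in both replicates.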

assay: Restrictive medium S. cerevisiae growth inhibition, OD615, pilot screen of yeast lifespan reduction project, restrictive growth control (AID 706); details: OD615, 48 h, at 10 µM, active compounds read high;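 also: modified DeaD lifespan yeast strain shifted to restrictive glucose medium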
Outline: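 System: Engineered S. cerevisiae DeaD strain | Buffer or medium: Glucose-based CSMM-D restrictive medium | Schedule: 4 h pre-incubation, 48 h exposure at 30 °C | Technique: Optical density at 615 nm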

Growth inhibition, inactive:
Cc1ccc(S(=O)(=O)NCC(=O)N2CCOCC2)cc1 -10.3%, COc1ccc(Cl)cc1C(=O)Nc1cc(=O)n(C)c(=O)n1C -29.6%, CCc1noc2c1/C(=N\O)CC(c1ccccc1)C2 (stereo unspecified) 4.22%, CN(CC1CCCO1)S(=O)(=O)c1ccc(C(=O)Nc2nc(-c3ccccn3)cs2)cc1 (stereo unspecified) -14.7%, Cc1csc(NC(=O)C2CCCN(S(=O)(=O)c3cccnc3)C2)n1 (stereo unspecified) 1.94%, O=C(NCCn1ccc2ccccc21)c1ccc(S(=O)(=O)N2CCOCC2)cc1 -8.71%, COCCOC(=O)C1=C(C)NC(=O)NC1c1c(F)cccc1Cl (stereo unspecified) -2.18%, CN(CC(=O)NC1CCCc2ccccc21)S(=O)(=O)c1ccc2c(c1)c(=O)n(C)c(=O)n2C (stereo unspecified) -10.7%, Cc1ccc2oc(=O)c3cnn(CC(=O)NC4CCCCC4C)c3c2c1 (stereo unspecified) -9.46%, Cc1nc(-c2ccc(S(=O)(=O)N3CCCCCC3)cc2)cs1 2.95%, FC(F)(F)C12CC(c3ccccc3)=NCCN1CCN2 (stereo unspecified) 4.43%, CCCCCN=C(C)c1c(O)c2ccccc2oc1=O 1.03%, CC1=C(C(=O)Nc2ccccc2C)C(c2ccccc2)NC(=O)N1 (stereo unspecified) -7.71%, C/C(=C1\SC(N2CCOCC2)=NC1=O)c1ccccc1 -10.6%, N#CC1=C(N)Oc2n[nH]c(-c3ccccc3)c2C1c1cccc(OC(=O)N2CCOCC2)c1 (stereo unspecified) 2.86%, Cn1c(Cn2c(=O)sc3ccccc32)nnc1SCC(=O)NC1CCCCC1 -24.8%
